The text below walks through data of article PMC7069368 (MedChemComm, 2019).

Entries after “also recorded” stand apart in the source; their conditions may differ. Marks after values point to notes of the source that are not given here.

Data set [1] in a line: Thermodynamic solubility assay. In kind it is physicochemical. Particulars: in vitro ADME, data not shown. In outline:
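Solid test compound (0.2–0.5 mg) was saturated in PBS and shaken at 900 rpm, room temperature, for 48 h. It was centrifuged 30 min at 10 000×g, 23 °C. The supernatant was diluted 10–1000× in acetonitrile/H₂O (50/50) in two steps and quantified by LC-MS/MS.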

In data set [2] the test system is HeLa cells. The conditions noted are these: 10 μM compound; % of cell growth; data provided from previous studies ref 10, 11; cited from earlier work.
The conditions of data set [3]: Ames test; cited from earlier work. A general note: In the Ames test, an excess of revertant colonies over the control signals mutagenicity.
Data set [4] deals with Caco-2 cell monolayers. The data set can be described thus: Caco-2 permeability. Particulars: in vitro ADME, data not shown. In outline: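 Caco-2 monolayers (passage 94–105) were grown on permeable filters and used on day 21 after seeding. Filters were washed with pre-warmed HBSS. Drug solution (1 μM, prewarmed to 37 °C) was applied as donor to the apical or basolateral side. Both chambers were at pH 7.4.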
(In general: Caco-2 monolayers are a common model of the intestinal barrier.)

Data set [5] is described as follows: Pharmacokinetics in mice. In kind it is in vivo. The conditions noted are these: mouse, PO 10 mg kg^–1 in lipid emulsion. In outline:
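Female C3H mice (9-week C3H/HeOuJ or 22-week C3H/HeJ, by compound) got 10 mg kg⁻¹ as a 100 μL gavage, three per dose and route. The vehicle was 55% capmul, 15% akomed, 15% ethanol and 15% cremophor, emulsified with lukewarm water. Tail-vein blood (20 μL) was taken at 0.5, 1, 2, 4, 8 and 24 h and mixed with acetonitrile. It was methanol-extracted and quantified against spiked blank mouse blood standards.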

The test system of data set [6] is C. trachomatis serovar L2. The data set can be described thus: Reinfect assay. In kind it is cell-based, Chlamydia trachomatis. In outline:
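HeLa 229 cells were infected with serovar L2 EBs in HBSS at MOI 0.3–0.5. Test compound (2.5 or 1 μM in RPMI) was added at 1 h, then incubated 44–48 h. Cells were lysed with cold water, and EBs in SPG were 10-fold serially diluted onto fresh HeLa cells. After 44–46 h, cells were methanol-fixed and stained (anti-Chlamydia/FITC, DAPI). IFUs were counted by automated microscopy and given as % of DMSO control. Three independent experiments, duplicates.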

In data set [7] the test system is C. trachomatis serovar D. The data set can be described thus: C. trachomatis in vivo infection model. The arrangement: species or system mouse. In outline:
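Female C3H/HeJ mice, 8 weeks old, got 2.4 mg medroxyprogesterone acetate s.c. 10 and 3 days pre-infection. Vaginal mucus was swabbed away before intravaginal inoculation (5000 […], 10 μL SPG), with 30 min inverted under anaesthesia. Gavage of 100 μL of 2.33 mg mL⁻¹ in capmul/akomed/cremophor/EtOH water emulsion (n=9), vehicle alone (n=9), or 2 mg mL⁻¹ doxycycline (n=6) began at 10 h, then every 12 h for 7 days.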

As for `Nc1c(Cc2cccc3ccccc23)c(C2CC2)c2n(c1=O)C(C(=O)Nc1ccccc1)CS2` (stereo not drawn) [Compound 2], in data set [1], the “Solubility (in words)” value is reported as “poor solubility”. Moreover, in data set [2], the “HeLa viability 10 μM (%)” value is given as 101 ± 3 ^a %. Besides, the Mutagenic potential result in data set [3] is given as “no mutagenic potential”. In data set [4], the “Permeability (in words)” value was “moderate permeability”.
Regarding `Nc1c(Cc2cccc3ccccc23)c(C2CC2)c2n(c1=O)C(n1cc(-c3ccccc3)nn1)CS2` (stereo not drawn) [Compound 3], the “Oral uptake / oral data (in words)” value in data set [5] is recorded as “too low to be able to be quantified”. For the same compound, in data set [2], the “HeLa viability 10 μM (%)” value is 105 ± 4 ^a %. Besides, the Mutagenic potential result in data set [3] was “no mutagenic potential”.
With `COc1c(Cc2cccc(C)c2C)cc(=O)n2c1SCC2C(=O)Nc1cc(C)cc(F)c1` (stereo not drawn) [Compound 18, 7-(2,3-Dimethylbenzyl)-N-(3-fluoro-5-methylphenyl)-8-methoxy-5-oxo-2,3-dihydrothiazolo[3,2-a]pyridine-3-carboxamide], the “Oral uptake / oral data (in words)” value in data set [5] is “too low to allow for proper determination of pharmacokinetic parameters; also recorded: too low to be able to be quantified”.
With `O=C(Nc1ccccc1)C1CSc2c(C3CC3)c(Cc3cccc4ccccc34)cc(=O)n21` (stereo not drawn) [Compound 24, 8-cyclopropyl-7-(naphthalen-1-ylmethyl)-5-oxo-N-phenyl-3,5-dihydro-2H-thiazolo[3,2-a]pyridine-3-carboxamide], the “HeLa viability 10 μM (%)” value in data set [2] is reported as 100 ± 4 ^a %.
Consider `CS(=O)(=O)Nc1c(Cc2cccc3ccccc23)cc(=O)n2c1SCC2C(=O)Nc1ccccc1` (stereo not drawn) [Compound 30, 8-(Methylsulfonamido)-7-(naphthalen-1-ylmethyl)-5-oxo-N-phenyl-2,3-dihydrothiazolo[3,2-a]pyridine-3-carboxamide], for which the “Concentrations inhibiting C. trachomatis infectivity (in words)” value in data set [6] is “low micromolar concentrations”. The “Effect on vaginal C. trachomatis infection (IFUs per vaginal swab)” value in data set [7] (C3H/HeJ mice, 10 mg kg^–1 oral gavage twice a day for 7 days) is given as “the course of infection was not improved; also recorded: did not affect vaginal C. trachomatis infection”. The “Tolerability (vital signs)” value in data set [7] (mice, 10 mg kg^–1 oral gavage twice a day) was “no negative vital signs”.
